Assay results taken from ChEMBL document CHEMBL2040768, “Synthesis, antimicrobial and cytotoxic activities of sulfone linked bis heterocycles” (Eur J Med Chem, 2012).
Converted amounts (≈) assume the structure as drawn. The source made the active and inactive calls. The calls are words filed in the database; no cut-off is given here.

Assays:
Staphylococcus aureus [1] = assay: Antibacterial activity against Staphylococcus aureus at 50 ug/ml after 24 hrs by agar well diffusion method; assay type: functional; details: for zone of inhibition at 50 µg/mL: read-out: DIZ
Method in brief: (§1)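 Agar well diffusion. Nutrient plates swabbed with 24 h broth culture of the bacterium; 6 mm wells bored and loaded with DMSO solutions of compound (wells at 50 and 100 per well). Chloramphenicol positive control, DMSO negative control. Plates held 37 °C, 24 h; inhibition zone diameter (mm) measured, mean of duplicates.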

Pseudomonas aeruginosa [2] = assay: Antibacterial activity against Pseudomonas aeruginosa at 50 ug/ml after 24 hrs by agar well diffusion method; assay type: functional; details: for zone of inhibition at 50 µg/mL: read-out: DIZ; method in brief: as §1
Pseudomonas aeruginosa [3] = assay: Antibacterial activity against Pseudomonas aeruginosa at 100 ug/ml after 24 hrs by agar well diffusion method; assay type: functional; details: for zone of inhibition at 100 µg/mL: read-out: DIZ; method in brief: as §1
Bacillus subtilis [4] = assay: Antibacterial activity against Bacillus subtilis after 24 hrs by broth dilution method; assay type: functional
Method in brief: (§2)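 Broth dilution MIC. Test samples in DMSO added at increasing concentrations to tubes of nutrient broth cultures, incubated 37 °C for 24 h. Visible turbidity scored against NB control; solvent and no-sample controls included. MIC = lowest concentration preventing visible growth.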

Klebsiella pneumoniae [5] = assay: Antibacterial activity against Klebsiella pneumoniae at 50 ug/ml after 24 hrs by agar well diffusion method; assay type: functional; details: for zone of inhibition at 50 µg/mL: read-out: DIZ; method in brief: as §1
Pseudomonas aeruginosa [6] = assay: Antibacterial activity against Pseudomonas aeruginosa after 24 hrs by broth dilution method; assay type: functional; method in brief: as §2
Staphylococcus aureus [7] = assay: Antibacterial activity against Staphylococcus aureus at 100 ug/ml after 24 hrs by agar well diffusion method; assay type: functional; details: for zone of inhibition at 100 µg/mL: read-out: DIZ; method in brief: as §1
Klebsiella pneumoniae [8] = assay: Antibacterial activity against Klebsiella pneumoniae after 24 hrs by broth dilution method; assay type: functional; method in brief: as §2
Bacillus subtilis [9] = assay: Antibacterial activity against Bacillus subtilis at 50 ug/ml after 24 hrs by agar well diffusion method; assay type: functional; details: for zone of inhibition at 50 µg/mL: read-out: DIZ; method in brief: as §1
Klebsiella pneumoniae [10] = assay: Antibacterial activity against Klebsiella pneumoniae at 100 ug/ml after 24 hrs by agar well diffusion method; assay type: functional; details: for zone of inhibition at 100 µg/mL: read-out: DIZ; method in brief: as §1
Bacillus subtilis [11] = assay: Antibacterial activity against Bacillus subtilis at 100 ug/ml after 24 hrs by agar well diffusion method; assay type: functional; details: for zone of inhibition at 100 µg/mL: read-out: DIZ; method in brief: as §1
Staphylococcus aureus [12] = assay: Antibacterial activity against Staphylococcus aureus after 24 hrs by broth dilution method; assay type: functional; method in brief: as §2
Aspergillus niger [13] = assay: Antifungal activity against Aspergillus niger after 48 hrs by broth dilution method; assay type: functional
Method in brief: (§3)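 Fungal MIC by broth dilution. Compounds dissolved in DMSO, added at rising concentrations to fungal culture tubes, incubated 28 °C for 48 h. Tubes read for visible turbidity alongside a solvent control; lowest concentration with no visible growth taken as MIC.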

Aspergillus niger [14] = assay: Antifungal activity against Aspergillus niger at 100 ug/ml after 48 hrs by agar well diffusion method; assay type: functional; details: for zone of inhibition at 100 µg/mL: read-out: DIZ
Method in brief: (§4)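 Fungal agar well diffusion. Plates swabbed with fungal culture, 6 mm wells filled with DMSO solutions of compound (50 and 100 per well). Ketoconazole positive and DMSO negative controls. Plates incubated 28 °C for 48 h; zone of inhibition diameter (mm) read, average of duplicates.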

Aspergillus niger [15] = assay: Antifungal activity against Aspergillus niger at 50 ug/ml after 48 hrs by agar well diffusion method; assay type: functional; details: for zone of inhibition at 50 µg/mL: read-out: DIZ; method in brief: as §4
Penicillium chrysogenum [16] = assay: Antifungal activity against Penicillium chrysogenum after 48 hrs by broth dilution method; assay type: functional; method in brief: as §3
Penicillium chrysogenum [17] = assay: Antifungal activity against Penicillium chrysogenum at 100 ug/ml after 48 hrs by agar well diffusion method; assay type: functional; details: for zone of inhibition at 100 µg/mL: read-out: DIZ; method in brief: as §4
Penicillium chrysogenum [18] = assay: Antifungal activity against Penicillium chrysogenum at 50 ug/ml after 48 hrs by agar well diffusion method; assay type: functional; details: for zone of inhibition at 50 µg/mL: read-out: DIZ; method in brief: as §4
A549 = assay: Cytotoxicity against human A549 cells up to 0.2 mM after 72 hrs by MTT assay

Structure (SMILES) | zone of inhibition at 50 µg/mL (Staphylococcus aureus [1]) [mm] | zone of inhibition at 50 µg/mL (Pseudomonas aeruginosa [2]) [mm] | zone of inhibition at 100 µg/mL (Pseudomonas aeruginosa [3]) [mm] | zone of inhibition at 50 µg/mL (Klebsiella pneumoniae [5]) [mm] | zone of inhibition at 100 µg/mL (Staphylococcus aureus [7]) [mm] | zone of inhibition at 50 µg/mL (Bacillus subtilis [9]) [mm] | zone of inhibition at 100 µg/mL (Klebsiella pneumoniae [10]) [mm] | zone of inhibition at 100 µg/mL (Bacillus subtilis [11]) [mm] | zone of inhibition at 100 µg/mL (Aspergillus niger [14]) [mm] | zone of inhibition at 50 µg/mL (Aspergillus niger [15]) [mm] | zone of inhibition at 100 µg/mL (Penicillium chrysogenum [17]) [mm] | zone of inhibition at 50 µg/mL (Penicillium chrysogenum [18]) [mm] | Activity (A549) | further results
O=C(N[C@H](CO)[C@H](O)c1ccc([N+](=O)[O-])cc1)C(Cl)Cl [CHLORAMPHENICOL] | 33 | 27 | 30 | 40 | 35 | 34 | 42 | 38 | – | – | – | – | – | MIC (Bacillus subtilis [4]): 6.25 µg/mL (≈ 19.3 µM); MIC (Pseudomonas aeruginosa [6]): 6.25 µg/mL (≈ 19.3 µM); MIC (Klebsiella pneumoniae [8]): 12.5 µg/mL (≈ 38.7 µM); MIC (Staphylococcus aureus [12]): 6.25 µg/mL (≈ 19.3 µM)
CC(=O)N1CCN(c2ccc(OCC3COC(Cn4ccnc4)(c4ccc(Cl)cc4Cl)O3)cc2)CC1 (stereo not given) [KETOCONAZOLE] | – | – | – | – | – | – | – | – | 36 | 33 | 38 | 36 | – | MIC (Aspergillus niger [13]): 6.25 µg/mL (≈ 11.8 µM); MIC (Penicillium chrysogenum [16]): 12.5 µg/mL (≈ 23.5 µM)
O=S(=O)(Cc1nnc(CS(=O)(=O)C2CNN=C2S(=O)(=O)c2ccc(Cl)cc2)o1)Nc1ccc(Cl)cc1 (stereo not given) | 17 | 17 | 19 | 22 | 18 | 17 | 24 | 20 | 23 | 20 | 24 | 22 | inactive | –
O=S(=O)(Cc1nnc(CS(=O)(=O)C2CNN=C2S(=O)(=O)c2ccccc2)o1)Nc1ccccc1 (stereo not given) | – | – | – | – | – | – | – | – | – | – | – | – | inactive | diameter of the inhibition zone (DIZ) (Staphylococcus aureus [1]): inactive; diameter of the inhibition zone (DIZ) (Pseudomonas aeruginosa [2]): inactive; diameter of the inhibition zone (DIZ) (Pseudomonas aeruginosa [3]): inactive; diameter of the inhibition zone (DIZ) (Klebsiella pneumoniae [5]): inactive; diameter of the inhibition zone (DIZ) (Staphylococcus aureus [7]): inactive; diameter of the inhibition zone (DIZ) (Bacillus subtilis [9]): inactive; diameter of the inhibition zone (DIZ) (Aspergillus niger [14]): inactive; diameter of the inhibition zone (DIZ) (Klebsiella pneumoniae [10]): inactive; diameter of the inhibition zone (DIZ) (Aspergillus niger [15]): inactive; diameter of the inhibition zone (DIZ) (Bacillus subtilis [11]): inactive; diameter of the inhibition zone (DIZ) (Penicillium chrysogenum [17]): inactive; diameter of the inhibition zone (DIZ) (Penicillium chrysogenum [18]): inactive
Nn1c(CS(=O)(=O)/C=C/S(=O)(=O)c2ccccc2)nnc1CS(=O)(=O)Nc1ccccc1 | 21 | 17 | 18 | 26 | 23 | 24 | 28 | 26 | 24 | 21 | 26 | 23 | inactive | –
Cc1ccc(NS(=O)(=O)Cc2nnc(CS(=O)(=O)c3c[nH]cc3S(=O)(=O)c3ccc(C)cc3)o2)cc1 | – | – | – | – | – | – | – | – | – | – | – | – | inactive | diameter of the inhibition zone (DIZ) (Staphylococcus aureus [1]): inactive; diameter of the inhibition zone (DIZ) (Pseudomonas aeruginosa [2]): inactive; diameter of the inhibition zone (DIZ) (Pseudomonas aeruginosa [3]): inactive; diameter of the inhibition zone (DIZ) (Klebsiella pneumoniae [5]): inactive; diameter of the inhibition zone (DIZ) (Staphylococcus aureus [7]): inactive; diameter of the inhibition zone (DIZ) (Bacillus subtilis [9]): inactive; diameter of the inhibition zone (DIZ) (Aspergillus niger [14]): inactive; diameter of the inhibition zone (DIZ) (Klebsiella pneumoniae [10]): inactive; diameter of the inhibition zone (DIZ) (Aspergillus niger [15]): inactive; diameter of the inhibition zone (DIZ) (Bacillus subtilis [11]): inactive; diameter of the inhibition zone (DIZ) (Penicillium chrysogenum [17]): inactive; diameter of the inhibition zone (DIZ) (Penicillium chrysogenum [18]): inactive
O=S(=O)(Cc1nnc(CS(=O)(=O)c2c[nH]nc2S(=O)(=O)c2ccccc2)s1)Nc1ccccc1 | 16 | 10 | 12 | 14 | 17 | 15 | 16 | 17 | 17 | 15 | 19 | 16 | inactive | –
Cc1ccc(NS(=O)(=O)Cc2nnc(CS(=O)(=O)C3CNN=C3S(=O)(=O)c3ccc(C)cc3)s2)cc1 (stereo not given) | 11 | 11 | 13 | 16 | 13 | 14 | 18 | 16 | 14 | 11 | 16 | 13 | inactive | –
Cc1ccc(NS(=O)(=O)Cc2nnc(CS(=O)(=O)/C=C/S(=O)(=O)c3ccc(C)cc3)s2)cc1 | 18 | 14 | 16 | 23 | 20 | 21 | 25 | 23 | 21 | 18 | 23 | 20 | inactive | –
O=S(=O)(Cc1nnc(CS(=O)(=O)c2c[nH]cc2S(=O)(=O)c2ccc(Cl)cc2)o1)Nc1ccc(Cl)cc1 | 18 | 18 | 20 | 23 | 20 | 17 | 25 | 21 | 24 | 21 | 26 | 22 | inactive | –
Cc1ccc(NS(=O)(=O)Cc2nnc(CS(=O)(=O)c3c[nH]cc3S(=O)(=O)c3ccc(C)cc3)s2)cc1 | 14 | 13 | 14 | 19 | 16 | 17 | 21 | 19 | 17 | 14 | 19 | 16 | inactive | –
